# High-throughput results: PubChem, several laboratories
# This is one part of a sample in which hits are shown more often than they occur.
# XiGFP reactiv: activators of X-chromosome reactivation in mouse fibroblasts; activation, % at 7.58 µM; 0.055% of 360,000 active; XiGFP mouse fibroblasts, % GFP-positive cells imaging, 3 d; cells co-treated with 5-aza-dC sensitizer; scaled so ellipticine positive control = 100%;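 active = mean normalized replicate activation at least 10% and every replicate at or above 10%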;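 also: 0% = median of on-plate neutral control wells and 100% = ellipticine 6 µM median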
#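 System: SV40-immortalized XiGFP fibroblast cells, line 68-5-11 / Incubation: 3-day compound exposure, then 15 min fixation at room temperature / Compound: single concentration per compound, delivered by pin transfer / Buffer or medium: DMEM plus 5-aza-dC sensitizer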
# ABCB6 inh 2: human ABCB6 transporter inhibition. Q9NP58. K562-ABCB6 porphyrin accumulation, flow cytometry, 1 h; stronger effect = lower value. fluorescence ratio to DMSO, % at 10 µM. 0.19% of 360,000 active. AID 602162;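 active = fluorescence ratio to DMSO below 75%, the collection mean minus 3 SD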;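 also: signal is porphyrin accumulated inside mitochondria; 100% equals median channel fluorescence of DMSO control wells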
# Target sequence (Q9NP58 whole entry, looked up): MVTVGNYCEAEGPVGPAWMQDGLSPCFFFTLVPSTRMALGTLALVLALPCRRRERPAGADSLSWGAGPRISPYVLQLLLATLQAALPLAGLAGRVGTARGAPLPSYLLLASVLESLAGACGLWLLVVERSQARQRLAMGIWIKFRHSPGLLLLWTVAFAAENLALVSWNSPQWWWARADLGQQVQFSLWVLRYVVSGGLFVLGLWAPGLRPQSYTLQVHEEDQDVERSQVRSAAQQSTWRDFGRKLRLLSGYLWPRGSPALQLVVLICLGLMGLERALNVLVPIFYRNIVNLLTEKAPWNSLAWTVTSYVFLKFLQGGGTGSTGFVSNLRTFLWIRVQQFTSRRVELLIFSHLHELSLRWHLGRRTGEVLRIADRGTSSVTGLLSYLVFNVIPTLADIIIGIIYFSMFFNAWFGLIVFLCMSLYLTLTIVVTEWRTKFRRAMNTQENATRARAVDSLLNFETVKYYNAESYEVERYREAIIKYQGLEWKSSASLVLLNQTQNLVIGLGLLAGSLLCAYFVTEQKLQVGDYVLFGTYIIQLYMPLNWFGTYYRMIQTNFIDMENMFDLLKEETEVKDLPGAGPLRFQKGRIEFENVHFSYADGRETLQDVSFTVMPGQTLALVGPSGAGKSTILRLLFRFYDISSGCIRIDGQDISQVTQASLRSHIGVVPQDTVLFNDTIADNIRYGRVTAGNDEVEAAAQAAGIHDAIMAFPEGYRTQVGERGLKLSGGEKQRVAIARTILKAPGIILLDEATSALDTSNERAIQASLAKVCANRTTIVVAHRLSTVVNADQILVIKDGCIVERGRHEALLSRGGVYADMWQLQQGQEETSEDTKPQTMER
# Myeloid diff MLP: compounds promoting myeloid differentiation. 1% of 360,000 active. calls only at 10 µM. AID 624256. ER-HoxA9 myeloid progenitors, lysozyme-GFP differentiation, flow cytometry;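 active = normalized GFP-positive differentiation at or above the plate's own cutoff, the solvent-only control mean plus 3 SD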;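 also: cells exposed to compound for four days before flow analysis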
# Myeloid diff: compounds promoting myeloid differentiation. shares compounds with Myeloid diff MLP. ER-HoxA9 myeloid progenitors, GFP/Mac1 double-positive flow. calls only. 2% of 2,300 active. AID 651706;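 active = share of green or green-and-red cells above 9 and 9% in run 1 or 4 and 3% in run 2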
# GFP autofluor: flagged as fluorescent in myeloid differentiation counter-screen; shares compounds with Myeloid diff MLP; ER-HoxA9 myeloid progenitors, no estrogen, GFP autofluorescence flow cytometry; vehicle wells 0%, positive control 100%; fluorescence response, % (concentration not given with the values); 7.4% of 2,300 active;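 active = over 5% cells positive for green fluorescent reporter, or over 2% positive for both it and APC stain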;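 also: range taken on the double positive population between DMSO and positive control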
# * marks the source's active call; other numbers are inactive results; i = inactive; nt = no result given; + = active, no number.
SMILES,XiGFP reactiv,ABCB6 inh 2,Myeloid diff MLP,Myeloid diff,GFP autofluor
CC(=O)c1c(C)[nH]c(C(=O)NNC(=O)COc2cc(C)ccc2C(C)C)c1C,0,101,i,i,0
CC(=O)Oc1c(S(=O)(=O)c2ccccc2)c(C)nn1C(C)(C)C,nt,91,i,nt,nt
C=CCc1c(C)nc(-c2ccccc2)nc1Nc1ccccc1O,0,183,+,i,63*
COc1cc(NC(=O)CSc2ncnc3c2cnn3Cc2ccccc2)cc(OC)c1,nt,90,i,nt,nt
CC1CN(c2sc(S(C)(=O)=O)nc2S(=O)(=O)c2ccc(Cl)cc2)CC(C)O1 (stereo not given),0,100,i,i,0
Cc1ccccc1NC(=O)c1sc2nc[nH]c(=O)c2c1C,nt,101,i,i,0
C/C(=N/NC(=O)c1cccc(C)c1)c1c(O)cc(C)oc1=O,nt,93,i,i,0
COc1ccc(-c2nc(CCNS(=O)(=O)c3ccc4c(c3)OCCO4)cs2)cc1,0,95,i,nt,nt
COCCOC(=O)c1c(C)oc2ccc(OCc3ccccc3)cc12,0,102,i,nt,nt
COc1ccc(-n2c(SCC(N)=O)nnc2-c2ccc(NS(=O)(=O)c3ccc(C)cc3)cc2)cc1,nt,100,+,i,0
CC(C)NC(=O)N(C)C[C@H]1Oc2ccc(NS(=O)(=O)c3cccs3)cc2C(=O)N([C@H](C)CO)C[C@@H]1C,-1,102,i,i,0
CCCCCN(C(=O)NC(=O)NCCCC)S(C)(=O)=O,nt,100,i,nt,nt
COc1ccc(CCNS(=O)(=O)c2cn(C)nc2C)cc1OC,0,101,i,nt,nt
N#CCCN1CCN(S(=O)(=O)c2ccc(S(=O)(=O)N3CCCCCC3)cc2)CC1,0,103,i,nt,nt
CCCCN1C(=O)c2ccc(C(=O)NC3(C)CCS(=O)(=O)C3)cc2C1=O (stereo not given),0,119,+,i,0
CCC(C)NC(=S)Nc1ccc2nc(N3CCN(CC)CC3)cc(C)c2c1 (stereo not given),0,98,+,i,0
O=C(Nc1ccon1)C1CCN(S(=O)(=O)c2cccs2)CC1,nt,97,i,i,1
N#Cc1c(N2CCN(C(=O)c3ccco3)CC2)nc(-c2ccccc2)c2c1CCCC2,nt,100,i,i,0
O=C(C[C@H]1CC[C@H](NS(=O)(=O)c2ccccc2)[C@H](CO)O1)NCCN1CCCCC1,2,nt,nt,nt,nt
CN(C)c1ccc(C=C2SC(=S)NC2=O)cc1,0,154,+,i,0
Cc1cc(C)nc(NC(=O)/C=C/c2cccs2)c1,nt,105,i,nt,nt
COc1ccccc1-c1nc(=S)c(C(C)=O)c(C)[nH]1,0,100,i,nt,nt
O=C(NCc1ccccc1)C(c1ccc(C(F)(F)F)cc1)N1CCN(CCN2CCOCC2)CC1 (stereo not given),0,nt,i,i,0
Cc1ccccc1-c1ccc([C@H]2[C@H]3CN(S(=O)(=O)c4cn(C)cn4)CCCCN3[C@H]2CO)cc1,0,nt,nt,nt,nt
C[C@@H]1CN([C@H](C)CO)C(=O)c2cc(NC(=O)CCC(F)(F)F)ccc2O[C@@H](C)CCCCO[C@H]1CN(C)C(=O)Nc1ccc(C(F)(F)F)cc1,-1,nt,nt,nt,nt
SMILES,XiGFP reactiv,ABCB6 inh 2,Myeloid diff MLP,Myeloid diff,GFP autofluor
CCCCOc1ccc(C(O)(CC)CCN2CCOCC2)cc1 (stereo not given),nt,97,i,nt,nt
CCc1nc(SCC(=O)c2ccccc2)c2c(=O)n(C)c(=O)n(C)c2n1,0,91,i,nt,nt
O=C(c1ccco1)N1CCCC(c2nc3c(nnn3Cc3c(Cl)cccc3Cl)c(=O)[nH]2)C1 (stereo not given),0,94,nt,nt,nt
Cc1ccc(S(=O)(=O)N2CCC(=O)CC2c2ccccc2)cc1 (stereo not given),0,100,i,i,0
CCc1nnc(NC(=O)CSc2nnc3scc(-c4ccc(C)cc4)n23)s1,nt,102,i,nt,nt
Cc1cc(NC(=O)C2CCN(S(=O)(=O)c3cccs3)CC2)no1,nt,93,i,nt,nt
Cc1cccc(N2CCN(C(=O)c3cn(C)c(=O)c4c3c3ccccc3n4C)CC2)c1C,nt,127,i,nt,nt
CC(C(=O)N1CCc2ccccc2C1)N1C(=O)c2ccccc2C1=O (stereo not given),0,104,+,i,0
